This passage reports Ki, Kd and Activity results from ChEMBL document CHEMBL4725261, “Design, synthesis and evaluation of carbamate-linked uridyl-based inhibitors of human ST6Gal I” (Bioorg Med Chem, 2020).

The structures appear in SMILES notation.

The first data set has as its target T1, Beta-galactoside alpha-2,6-sialyltransferase 1 (Homo sapiens, UniProt P15907).
T1 sequence (P15907 whole entry): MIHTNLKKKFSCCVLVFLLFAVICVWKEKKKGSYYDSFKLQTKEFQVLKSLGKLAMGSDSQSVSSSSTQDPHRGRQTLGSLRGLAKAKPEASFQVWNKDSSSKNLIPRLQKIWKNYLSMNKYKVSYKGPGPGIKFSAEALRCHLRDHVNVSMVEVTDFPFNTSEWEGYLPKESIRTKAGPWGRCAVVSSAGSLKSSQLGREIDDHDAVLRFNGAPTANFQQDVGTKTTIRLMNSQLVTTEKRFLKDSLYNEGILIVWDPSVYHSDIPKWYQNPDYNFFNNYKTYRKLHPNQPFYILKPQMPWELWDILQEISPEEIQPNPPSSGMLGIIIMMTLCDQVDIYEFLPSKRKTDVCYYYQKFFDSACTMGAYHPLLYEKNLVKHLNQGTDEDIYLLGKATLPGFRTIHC
Kind of data set: Inhibition of recombinant human N-terminal 6His-tagged ST6Gal-1 (Glu44 to Cys406 residues).
Settings: not given
Put shortly: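 Recombinant human ST6Gal I activity was measured in a luminescence microplate assay, and inhibition was expressed as Ki.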
On to `O=C(NC[C@H]1O[C@@H](n2ccc(=O)[nH]c2=O)[C@H](O)[C@@H]1O)OC(c1ccc(F)cc1)P(=O)(O)O` (stereo in doubt; 28c-(l)), for which the Ki (commonly the equilibrium dissociation constant of an inhibitor or competing ligand from its target) turned out to be 1.1 µM.
As to `O=C(NC[C@H]1O[C@@H](n2ccc(=O)[nH]c2=O)[C@H](O)[C@@H]1O)OC(c1ccc(F)cc1)P(=O)([O-])[O-].[Na+].[Na+]` (stereo in doubt; 28c-(s)), the Ki is 306 µM.
For the compound `O=C(NC[C@H]1O[C@@H](n2ccc(=O)[nH]c2=O)[C@H](O)[C@@H]1O)OC(c1cccc(F)c1)P(=O)([O-])[O-].[Na+].[Na+]` (stereo in doubt; 28d-(s)), the Ki stood at 19.2 µM.
Consider `CCCOc1cccc(C(OC(=O)NC[C@H]2O[C@@H](n3ccc(=O)[nH]c3=O)[C@H](O)[C@@H]2O)P(=O)(O)O)c1` (stereo in doubt; 28e-(l)), for which the Ki amounted to 20.3 µM.
In the case of `O=C(NC[C@H]1O[C@@H](n2ccc(=O)[nH]c2=O)[C@H](O)[C@@H]1O)OC(c1ccc(OC2CCCC2)cc1)P(=O)(O)O` (stereo in doubt; 28i-(l)), the Ki is 11.5 µM.
Still for that read-out and setting: then `O=C(NC[C@H]1O[C@@H](n2ccc(=O)[nH]c2=O)[C@H](O)[C@@H]1O)OC(c1ccc(OC2CCCC2)cc1)P(=O)([O-])[O-].[Na+].[Na+]` (stereo in doubt; 28i-(s)), with 55.5 µM; and `O=C(NC[C@H]1O[C@@H](n2ccc(=O)[nH]c2=O)[C@H](O)[C@@H]1O)OC(c1cc2ccccc2s1)P(=O)([O-])[O-].[Na+].[Na+]` (stereo in doubt; 28k-(s)), with 8.5 µM.

Another data set concerns the target T1, Beta-galactoside alpha-2,6-sialyltransferase 1. Kind of data set: Displacement of fluorescent probe from human ST6Gal-1 by fluorescence polarization assay.
Settings: not given
In general terms: Polarisation of emitted light reports the rotation of a fluorescent probe.
As to `Nc1ccn([C@@H]2O[C@H](COP(=O)(O)O[C@@H](c3cccc(NC(=O)c4ccc(C(=O)O)c(-c5c6ccc(=O)cc-6oc6cc(O)ccc56)c4)c3)P(=O)(O)O)[C@@H](O)[C@H]2O)c(=O)n1`, the Kd – broadly, the concentration at which binding is half-saturated – was 0.022 µM.
As for `Nc1ccn([C@@H]2O[C@H](COP(=O)(O)O[C@H](c3cccc(NC(=O)c4ccc(C(=O)O)c(-c5c6ccc(=O)cc-6oc6cc(O)ccc56)c4)c3)P(=O)(O)O)[C@@H](O)[C@H]2O)c(=O)n1`, the Kd stood at 0.009 µM.

The target in another data set is T2, Beta-galactoside alpha-2,6-sialyltransferase 1 (Rattus norvegicus, UniProt P13721).
T2 sequence (P13721 whole entry): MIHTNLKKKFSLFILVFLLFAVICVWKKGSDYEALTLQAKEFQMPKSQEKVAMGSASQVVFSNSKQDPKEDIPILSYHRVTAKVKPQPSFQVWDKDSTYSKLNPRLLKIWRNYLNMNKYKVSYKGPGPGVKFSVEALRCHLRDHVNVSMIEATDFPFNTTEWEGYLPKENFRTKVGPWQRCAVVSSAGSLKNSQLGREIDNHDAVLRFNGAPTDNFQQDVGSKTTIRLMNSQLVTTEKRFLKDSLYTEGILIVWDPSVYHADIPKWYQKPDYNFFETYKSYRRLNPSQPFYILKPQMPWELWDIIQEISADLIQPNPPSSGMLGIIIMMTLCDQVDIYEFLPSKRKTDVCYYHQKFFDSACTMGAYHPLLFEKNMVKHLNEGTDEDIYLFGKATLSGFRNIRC
Kind of data set: Inhibition of rat liver ST6Gal-1 by HPLC-based assay.
Settings: not given
With `CC(=O)N[C@H]1[C@@H](Oc2ccccc2)OC([C@@H](OP(=O)(O)OC[C@H]2O[C@@H](n3ccc(N)nc3=O)[C@H](O)[C@@H]2O)P(=O)(O)O)=C[C@@H]1O`, the affinity, expressed as Ki, was 0.029 µM.

The target in the next data set is T2, Beta-galactoside alpha-2,6-sialyltransferase 1. In words: Inhibition of rat liver ST6Gal-1 using […] measured up to 20 mins by HPLC analysis.
Settings: not given
`Nc1ccn([C@@H]2O[C@H](COP(=O)(O)O[C@@H](c3cccc(Oc4ccccc4)c3)P(=O)(O)O)[C@@H](O)[C@H]2O)c(=O)n1` gave a Ki of 0.07 µM.

Another data set concerns MIA PaCa-2. Kind of data set: Cytotoxicity against human MIA PaCa-2 cells assessed as reduction in cell viability at 200 uM after 24 to 48 hrs by MTS assay. The data set is classed as cell-based. As to conditions: mia paca-2, 200 µM, time 24-48 hrs. (In general: Tetrazolium assays rely on reduction of a dye to a coloured formazan, in cell work by metabolically active cells.)
As for `O=C(NC[C@H]1O[C@@H](n2ccc(=O)[nH]c2=O)[C@H](O)[C@@H]1O)OC(c1cccc(Oc2ccccc2)c1)P(=O)([O-])[O-].[Na+].[Na+]` (stereo in doubt; 28a-(s)), the Activity entry is reported as “Non-Toxic”.
As to `O=C(NC[C@H]1O[C@@H](n2ccc(=O)[nH]c2=O)[C@H](O)[C@@H]1O)OC(c1ccc(F)c(Oc2ccccc2)c1)P(=O)([O-])[O-].[Na+].[Na+]` (stereo in doubt; 28b-(s)), the Activity entry is listed as “Non-Toxic”.
With `O=C(NC[C@H]1O[C@@H](n2ccc(=O)[nH]c2=O)[C@H](O)[C@@H]1O)OC(c1ccc(F)cc1)P(=O)([O-])[O-].[Na+].[Na+]` (stereo in doubt; 28c-(s)), the Activity entry is “Non-Toxic”.
As to `O=C(NC[C@H]1O[C@@H](n2ccc(=O)[nH]c2=O)[C@H](O)[C@@H]1O)OC(c1cccc(F)c1)P(=O)([O-])[O-].[Na+].[Na+]` (stereo in doubt; 28d-(s)), the Activity entry is reported as “Non-Toxic”.
Take `CCCOc1cccc(C(OC(=O)NC[C@H]2O[C@@H](n3ccc(=O)[nH]c3=O)[C@H](O)[C@@H]2O)P(=O)([O-])[O-])c1.[Na+].[Na+]` (stereo in doubt; 28e-(s)): the Activity result was “Non-Toxic”.
In the case of `COc1cccc(C(OC(=O)NC[C@H]2O[C@@H](n3ccc(=O)[nH]c3=O)[C@H](O)[C@@H]2O)P(=O)([O-])[O-])c1.[Na+].[Na+]` (stereo in doubt; 28f-(s)), the Activity entry was “Non-Toxic”.
In the case of `COc1ccc(C(OC(=O)NC[C@H]2O[C@@H](n3ccc(=O)[nH]c3=O)[C@H](O)[C@@H]2O)P(=O)([O-])[O-])cc1.[Na+].[Na+]` (stereo in doubt; 28g-(s)), the Activity entry is recorded as “Non-Toxic”.
Turning to `COc1ccc(C(OC(=O)NC[C@H]2O[C@@H](n3ccc(=O)[nH]c3=O)[C@H](O)[C@@H]2O)P(=O)([O-])[O-])cc1OC1CCCC1.[Na+].[Na+]` (stereo in doubt; 28h-(s)), the Activity result is reported as “Non-Toxic”.
Turning to `O=C(NC[C@H]1O[C@@H](n2ccc(=O)[nH]c2=O)[C@H](O)[C@@H]1O)OC(c1ccc(OC2CCCC2)cc1)P(=O)([O-])[O-].[Na+].[Na+]` (stereo in doubt; 28i-(s)), the Activity entry was “Non-Toxic”.
Take `O=C(NC[C@H]1O[C@@H](n2ccc(=O)[nH]c2=O)[C@H](O)[C@@H]1O)OC(c1ccccc1)P(=O)([O-])[O-].[Na+].[Na+]` (stereo in doubt; 28j-(s)): the Activity entry is on record as “Non-Toxic”.
As to `O=C(NC[C@H]1O[C@@H](n2ccc(=O)[nH]c2=O)[C@H](O)[C@@H]1O)OC(c1cc2ccccc2s1)P(=O)([O-])[O-].[Na+].[Na+]` (stereo in doubt; 28k-(s)), the Activity result is on record as “Non-Toxic”.
Still for that read-out and setting: the result for `O=C(NC[C@H]1O[C@@H](n2ccc(=O)[nH]c2=O)[C@H](O)[C@@H]1O)OC(c1csc2ccccc12)P(=O)([O-])[O-].[Na+].[Na+]` (stereo in doubt; 28l-(s)) reads “Non-Toxic”; that for `Nc1ccn([C@@H]2O[C@H](CNC(=O)OC(c3cccc(Oc4ccccc4)c3)P(=O)([O-])[O-])[C@@H](O)[C@H]2O)c(=O)n1.[Na+].[Na+]` (stereo in doubt; 30-(s)), “Non-Toxic”.
